Article PMC7081261 (ACS Omega, 2020)

Test system: DU-145 prostate carcinoma cells
Assay: MTT cell viability assay
Type: cell-based
Settings: 24 h
Summary of the method: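 DU-145 prostate carcinoma cells grown at 37 °C, 5% CO2, then seeded at 1.5 × 10^5 cells per well. Test compound dilution series (10–500 μg/mL) prepared in RPMI-1640 and applied for 24 h; viability read by MTT, expressed as IC50. Elevated-Zn2+ conditions: medium adjusted with 50 μM ZnCl2. DTNB conditions: cells preincubated 1 h in RPMI-1640 with 2.5 mM DTNB, and dilution series supplemented with 1 mM DTNB during the 24 h exposure.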

Row | Substance | cytotoxicity against DU-145 cells (in words) (Zn2+ condition not stated) | cytotoxicity against DU-145 cells (in words) (elevated Zn2+ (50 μM ZnCl2), no DTNB) | cytotoxicity against DU-145 cells (in words) (normal Zn2+ conditions (no ZnCl2 added))
1 | H2N-EAEAEA-SS-(Ac)CAhxGHHPHGHHPH-amide (disulfide) [(EA)3-thiol] | no activity | – | –
2 | (GHHPG)2 | – | No activity | No activity
